Only some compounds are listed: those with a hit (about 3.4% of all), similar ones and a draw of the others.
IMP-1 inh = IMP-1 metallo-beta-lactamase inhibitors, primary screen, biochemical, epi-absorbance readout, Pseudomonas aeruginosa enzyme; purified IMP-1, nitrocefin hydrolysis, epi-absorbance fluorescence; inhibition, % at 5.6 µM; 290,000 compounds, 0.45% hits; AID 1556, 2009;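 active = inhibition above the mean plus 3 SD of all compounds in the same screening run, cut at about 4.5% in these data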;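 also: 0% = IMP-1 with DMSO and 100% = DMSO wells lacking enzyme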
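System: purified recombinant IMP-1 beta-lactamase. Medium: Zinc- and detergent-supplemented HEPES buffer, pH 7.1. Compound: one 5.6 µM dose […]. Schedule: 15 min preincubation plus 25 min reaction at 25 °C. Technique: Epi-absorbance fluorescence, 480 nm excitation, 530 nm emission.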
VIM-2 inh = VIM-2 metallo-beta-lactamase inhibitors, primary screen, biochemical, epi-absorbance readout, Pseudomonas aeruginosa enzyme; purified VIM-2, nitrocefin hydrolysis, epi-absorbance fluorescence; inhibition, % at 5.6 µM; 290,000 compounds, 0.89% hits; AID 1527, 2009;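 active = inhibition above the mean of all tested compounds plus 3 SD, cutoff set per screening run, cut at about 7.5% in these data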;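 also: red hydrolysis product quenches plate fluorescence so inhibitors raise well fluorescence; 0% = enzyme with DMSO and 100% = DMSO without enzyme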
CHT inh = inhibitors of human choline transporter CHT; B-score at 10 µM; High affinity choline transporter 1 (Homo sapiens), Q9GZV3; 310,000 compounds, 0.86% hits; CHT-expressing cells, membrane potential dye, choline response; hits give low values;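 active = B-score over 3 SD under the library average, and starting fluorescence ratio not unusually high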;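 also: choline stimulus applied at its EC90 after an EC20 pre-addition; B-score computed on integrated fluorescence ratio after choline addition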
Target sequence (Q9GZV3 whole entry, looked up): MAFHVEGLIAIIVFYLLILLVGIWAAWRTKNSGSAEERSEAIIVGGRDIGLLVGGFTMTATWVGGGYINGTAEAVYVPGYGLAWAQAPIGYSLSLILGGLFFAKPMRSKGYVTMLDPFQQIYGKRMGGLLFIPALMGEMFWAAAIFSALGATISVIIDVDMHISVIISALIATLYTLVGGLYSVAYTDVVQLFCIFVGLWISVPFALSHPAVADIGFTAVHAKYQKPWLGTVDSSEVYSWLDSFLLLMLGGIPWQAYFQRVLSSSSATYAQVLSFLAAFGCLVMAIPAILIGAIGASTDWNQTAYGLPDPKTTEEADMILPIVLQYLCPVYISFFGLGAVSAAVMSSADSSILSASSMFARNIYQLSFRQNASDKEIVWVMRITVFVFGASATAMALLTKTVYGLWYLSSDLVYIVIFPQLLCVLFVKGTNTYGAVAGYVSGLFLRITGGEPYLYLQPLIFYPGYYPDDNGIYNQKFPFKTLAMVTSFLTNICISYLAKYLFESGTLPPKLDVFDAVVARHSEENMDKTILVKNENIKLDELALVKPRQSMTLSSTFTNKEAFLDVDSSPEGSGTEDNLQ
ANO1 activ = TMEM16A chloride channel activators or potentiators, primary screen, cell-based, HTS. Anoctamin-1 (Mus musculus), Q8BHY3. HEK293 TMEM16A/YFP-H148Q/I152L, iodide quench fluorescence; hits give low values. B-score at 10 µM. 340,000 compounds, 0.3% hits;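 active = fluorescence-ratio B-score plate-corrected deviation score at least 3 library SD below zero, with starting fluorescence score within 5 deviations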;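 also: channel opened by trigger with iodide after compound preincubation; score built on the fluorescence ratio of max minus min over baseline; more negative score means more quench and so TMEM16A activation or potentiation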
CHT PAM = CHT positive allosteric modulators, primary screen, cell-based, membrane potential dye, choline EC20. High affinity choline transporter 1 (Homo sapiens), Q9GZV3. CHT-expressing cells; hits give high values; LV-AA mutant CHT in HEK293 cells. B-score at 10 µM. 310,000 compounds, 0.49% hits. AID 488977, 2010;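 active = initial fluorescence not abnormally high and integrated response B-score, plate-corrected, over 3 SD above library mean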
TMEM16A inh = TMEM16A chloride channel inhibitors, primary screen, cell-based, HTS; Anoctamin-1 (Mus musculus), Q8BHY3; HEK293 TMEM16A/YFP iodide influx fluorescence, ionomycin; normalized B-score (activity score, 25-100; higher = stronger inhibition) at 10 µM; 310,000 compounds, 1.2% hits; AID 588511, 2011;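 active = ratio plate-corrected score three or more library SD toward inhibition, starting fluorescence score within five deviations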;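 also: score derived from kinetic fluorescence span divided by baseline fluorescence per well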
TMEM16A reconf = TMEM16A chloride channel inhibitors, confirmation, cell-based, re-confirmation | inhibition, % at 10 µM | shares compounds with TMEM16A inh | HEK293 TMEM16A/YFP-H148Q, iodide quench fluorescence; ionomycin added to raise cell calcium | 2,300 compounds, 39% hits;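 active = mean duplicate percent inhibition, scaled so buffer wells are 0 and the reference blocker 100, over three buffer SD above buffer mean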
HEK293 Ca mobil = calcium mobilization in TMEM16A/YFP HEK293 cells, confirmation, counter-screen for TMEM16A inhibitor project; shares compounds with TMEM16A inh; Fluo4 calcium mobilization; calcium response (% of ionomycin), % at 10 µM; 2,300 compounds, 2% hits; AID 652231, 2013;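 active = duplicate-averaged calcium signal over 20% of the ionomycin maximum, relative to buffer baseline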;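 also: each well's signal is peak minus trough fluorescence divided by its pre-addition baseline; 0% = buffer wells and 100% = ionomycin wells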
YFP-HEK293 quench = iodide YFP quench changes in parental YFP-HEK293, counter-screen for TMEM16A inhibitor project, cell-based; shares compounds with TMEM16A inh; ionomycin; YFP ratio F(max-min)/F0 at 10 µM; 2,300 tested, under 10 active; AID 652233, 2013;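 active = yellow fluorescent protein signal ratio exceeding the buffer control mean by over 5 SD of those controls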;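 also: ratio is mean of duplicate wells from kinetic YFP trace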
ClC-1 rat inh = ClC-1 chloride channel inhibition, selectivity assay for TMEM16A inhibitor project, cell-based, voltage-dependent ClC-1 | shares compounds with TMEM16A inh | CHO ClC-1-YFP, iodide influx fluorescence quench; iodide control reads 0, buffer control 100 | ratio percent, % at 10 µM | AID 652236, 2013 | 2,300 tested, under 10 active;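 active = duplicate-mean ratio percent above the mean of iodide-only control wells, which defines zero, plus 5 of their SD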;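 also: higher percent means stronger block of ClC-1 iodide influx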
Active calls of the source: *; i = inactive; nt = no result given.

SMILES	IMP-1 inh	VIM-2 inh	CHT inh	ANO1 activ	CHT PAM	TMEM16A inh	TMEM16A reconf	HEK293 Ca mobil	YFP-HEK293 quench	ClC-1 rat inh
O=C(Nc1cccnc1)Nc1ccccc1Cl	0	0	i	i	i	100*	i	i	-0.91	-6
Cn1c(CCCNC(=O)c2ccco2)nc2ccccc21	nt	nt	nt	i	nt	nt	nt	nt	nt	nt
O=[N+]([O-])c1cc(Cl)cc(/C=N/NC(=S)Nc2ccc(S(=O)(=O)N3CCOCC3)cc2)c1O	-4	-3	-8.8*	i	i	25*	70%*	i	-0.73	4
Fc1ccccc1OCCSc1nnnn1-c1ccccc1	-1	1	i	i	i	i	22%*	i	-0.87	2
CCC(C)NC(=S)Nc1ccc2nc(N3CCOCC3)cc(C)c2c1 (configuration not stated)	0	-3	i	i	i	i	nt	nt	nt	nt
COc1ccc2nc(C)c3c(c2c1)OC(C)C3 (configuration not stated)	-6	0	i	i	i	i	nt	nt	nt	nt
CCOC(=O)N1CCN(c2nc3ccccc3nc2C(C#N)S(=O)(=O)c2ccc(C)cc2)CC1 (configuration not stated)	0	1	i	i	i	100*	76%*	i	-1	-19
CN1CCN(C(=O)NC2CCCN2S(=O)(=O)c2ccc(Cl)cc2)CC1 (configuration not stated)	-3	-1	i	i	i	i	i	i	-1	-2
Cc1ccc(S(=O)(=O)Nc2ccc(Cl)cc2C(=O)c2ccccc2)cc1	-4	-1	i	i	i	25*	i	i	-0.86	-6
O=C(COC(=O)Cn1cc(C(F)(F)F)ccc1=O)NCc1ccccc1	nt	nt	nt	i	nt	nt	nt	nt	nt	nt
CN1C(=O)CCC2(c3ccccc3)CC=C(O)C=C12 (configuration not stated)	nt	nt	nt	i	nt	nt	nt	nt	nt	nt
CSc1ccc(-c2nc(CSCC(=O)N3CCOCC3)c(C)o2)cc1	-3	-1	i	i	i	25*	28%*	i	-1.1	-14
COc1ccc(-c2c3c(nc4sc5c(Cl)nc(C)nc5c24)CCC3)cc1	-4	0	i	i	i	100*	i	i	-1.2	-7
CSCCC(NS(=O)(=O)c1ccccc1F)C(=O)Nc1ccncc1 (configuration not stated)	nt	nt	nt	i	nt	nt	nt	nt	nt	nt
O=C(CSc1nc2ccccc2c(=O)[nH]1)N1CCOCC1	-4	1	i	i	i	i	i	i	-1.3	-6
Clc1ccc(CCNc2ncnc3nc[nH]c23)cc1	-1	-5	i	i	i	100*	36%*	i	-1.2	-12
O=C(O)/C=C/c1ccc(S(=O)(=O)NCc2cccnc2)cc1	-3	-2	i	i	i	i	nt	nt	nt	nt
CNC(=O)Nc1cccc(-c2cc(-c3c(Cl)cccc3Cl)no2)c1	-3	-4	i	i	i	100*	26%*	i	-0.83	-4
O=C(Cc1coc2ccc3ccccc3c12)N1CCCC1	-2	-3	i	i	i	i	nt	nt	nt	nt
O=C(c1cnn2c1NC(c1ccco1)CC2C(F)(F)F)N1CCN(c2cccc(Cl)c2)CC1 (configuration not stated)	-3	-2	i	i	i	25*	i	i	-0.95	-5
CC(C)Oc1cc(NC(=O)CS(=O)CC(=O)Nc2cccc(C(F)(F)F)c2)c(Cl)cc1Cl (configuration not stated)	-3	-5	i	i	i	100*	i	i	-1.1	-6
CN1CCN(c2ccccc2NC(=O)COc2ccc(Cl)cc2)CC1	-4	0	i	i	i	i	nt	nt	nt	nt
COc1ccc(Cl)cc1NC(=O)C(C)N(C)Cc1ccc(C(F)(F)F)cc1 (configuration not stated)	-1	-1	i	i	i	100*	i	i	-0.83	-6
CC1CCCN(S(=O)(=O)c2ccc3oc(=O)ccc3c2)C1 (configuration not stated)	0	2	i	i	i	i	nt	nt	nt	nt
CN(CCCC(=O)Nc1ccncc1)S(=O)(=O)c1ccc(Cl)cc1	-3	2	i	i	i	100*	i	i	-0.92	-23
SMILES	IMP-1 inh	VIM-2 inh	CHT inh	ANO1 activ	CHT PAM	TMEM16A inh	TMEM16A reconf	HEK293 Ca mobil	YFP-HEK293 quench	ClC-1 rat inh
O=S(=O)(NCCOCC(F)(F)C(F)F)c1ccc2oc3ccccc3c2c1	-4	-2	i	i	i	25*	24%*	i	-0.92	-12
CCN(CC)c1ccc2cc(S(=O)(=O)c3ccc(Cl)cc3)c(=O)oc2c1	-1	0	i	i	i	i	i	i	-0.17	14
Cc1c(C(=O)OCCOc2ccccc2)[nH]c2c1C(=O)CCC2	-2	0	i	i	i	100*	25%*	i	-0.8	-13
CC(=O)c1c(C)[nH]c(C(=O)CSc2nc3ccc(C)cc3[nH]2)c1C	-4	-5	i	i	i	i	i	i	-0.82	-1
C(=N\Nc1ccc2nncn2n1)/c1ccco1	-4	-4	i	i	i	i	nt	nt	nt	nt
O=C(CSc1nnc(CNc2ccc(F)cc2)n1Cc1ccco1)N1CCCC1	-4	-1	i	i	i	25*	i	i	-1.2	-6
CCCCOCCCNC(=O)c1c(-c2ccccc2)noc1C	0	3	i	i	i	25*	i	i	-1.2	-15
